Source: ChEMBL document CHEMBL4196021, “Targeting G-quadruplex DNA structures in the telomere and oncogene promoter regions by benzimidazole‒carbazole ligands” (Eur J Med Chem, 2018)
The source made the active and inactive calls. The calls are words filed in the database; no cut-off is given here.

Legend:
[1] = tested on: Calf thymus DNA; assay: Displacement of thiazole orange from calf thymus duplex DNA after 5 mins in presence of KCl by fluorescence assay; assay type: nucleic-acid assay, Bos taurus
[2] = biological target: Quadruplex DNA; assay: Displacement of thiazole orange from human Bcl2 G-quadruplex DNA after 5 mins in presence of KCl by fluorescence assay; assay type: nucleic-acid assay
Method in brief: (§1)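 Thiazole orange displacement from a G4 DNA–TO complex (1 µM TO + 0.5 µM G4 DNA) in 10 mM Tris-HCl pH 7.4, 100 mM KCl, 0.1 mM EDTA. Ligand was added in increasing steps, with 5 min incubation each. Fluorescence read at ex 501/em 531 nm; % displacement = 100 − (Ft/F0 × 100). DC50 is the ligand concentration giving 50% displacement, read from plots; average of two independent experiments.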

[3] = tested on: Quadruplex DNA; assay: Binding affinity to human c-Kit2 G-quadruplex DNA assessed as change in melting temperature in presence of KCl by CD spectroscopic method; assay type: nucleic-acid assay
Method in brief: (§2)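 CD melting of 5 µM G4 DNA in 10 mM Tris-HCl pH 7.4, 25 mM KCl, 0.1 mM EDTA. Ligand was present during folding (heating, slow cooling). Spectra 200–400 nm over 20–96 °C in 2 °C steps, buffer blank subtracted. Tm was taken from normalized ellipticity at the positive maximum (262 nm for promoter G4s). ΔTm = ligand-bound minus DNA alone; average of two independent experiments.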

[4] = tested on: Quadruplex DNA; assay: Binding affinity to human c-Myc G-quadruplex DNA at 0.6 uM after 5 mins in presence of KCl by fluorescence spectroscopic method; assay type: nucleic-acid assay
Method in brief: (§3)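 Fluorescence titration at 25 °C with 0.6 µM ligand in 10 mM Tris-HCl pH 7.4, 100 mM KCl, 0.1 mM EDTA. Preformed G4 DNA was added stepwise, with 5 min incubation before each spectrum. Excitation 330 nm; emission 350–550 nm, slit 5 nm.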

[5] = tested on: Quadruplex DNA; assay: Binding affinity to human c-Kit1 G-quadruplex DNA assessed as stabilization of parallel stranded topology after 5 mins in presence of KCl by CD spectroscopic method; assay type: nucleic-acid assay
Method in brief: (§4)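 CD spectra of 5 µM G4 DNA in 10 mM Tris-HCl pH 7.4, 100 mM KCl, 0.1 mM EDTA, with or without ligand. Mixtures were heated 95 °C for 5 min and slowly cooled to room temperature. Recorded 200–400 nm at 25 °C, 100 nm/min, 2 s response, 1 cm cell; average of three scans.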

[6] = tested on: Quadruplex DNA; assay: Binding affinity to human Bcl2 G-quadruplex DNA at 0.6 uM after 5 mins in presence of KCl by fluorescence spectroscopic method; assay type: nucleic-acid assay; method in brief: as §3
[7] = tested on: Quadruplex DNA; assay: Binding affinity to human c-Myc G-quadruplex DNA assessed as stabilization of parallel stranded topology after 5 mins in presence of KCl by CD spectroscopic method; assay type: nucleic-acid assay; method in brief: as §4
[8] = tested on: Quadruplex DNA; assay: Binding affinity to human VEGF G-quadruplex DNA at 0.6 uM after 5 mins in presence of KCl by fluorescence spectroscopic method; assay type: nucleic-acid assay; method in brief: as §3
[9] = tested on: Quadruplex DNA; assay: Binding affinity to human c-Kit2 G-quadruplex DNA at 0.6 uM after 5 mins in presence of KCl by fluorescence spectroscopic method; assay type: nucleic-acid assay; method in brief: as §3
[10] = tested on: Quadruplex DNA; assay: Induction of conformational changes in human Bcl2 G-quadruplex DNA assessed as inversion from potassium ion stabilized hybrid type mixed parallel/antiparallel G-quadruplex to stable telomere parallel-stranded G-quadruplex after 5 mins in presence of KCl by CD spectroscopic method; assay type: nucleic-acid assay; method in brief: as §4
[11] = tested on: Quadruplex DNA; assay: Binding affinity to human telomeric G-quadruplex DNA at 0.6 uM after 5 mins in presence of KCl by fluorescence spectroscopic method; assay type: nucleic-acid assay; method in brief: as §3
[12] = biological target: Quadruplex DNA; assay: Displacement of thiazole orange from human telomeric G-quadruplex DNA after 5 mins in presence of KCl by fluorescence assay; assay type: nucleic-acid assay; method in brief: as §1
[13] = biological target: Quadruplex DNA; assay: Displacement of thiazole orange from human c-Kit1 G-quadruplex DNA after 5 mins in presence of KCl by fluorescence assay; assay type: nucleic-acid assay; method in brief: as §1
[14] = biological target: Quadruplex DNA; assay: Displacement of thiazole orange from human VEGF G-quadruplex DNA after 5 mins in presence of KCl by fluorescence assay; assay type: nucleic-acid assay; method in brief: as §1
[15] = tested on: Quadruplex DNA; assay: Binding affinity to human c-Kit1 G-quadruplex DNA assessed as change in melting temperature in presence of KCl by CD spectroscopic method; assay type: nucleic-acid assay; method in brief: as §2
[16] = tested on: Quadruplex DNA; assay: Binding affinity to human VEGF G-quadruplex DNA assessed as change in melting temperature in presence of KCl by CD spectroscopic method; assay type: nucleic-acid assay; method in brief: as §2
[17] = tested on: Quadruplex DNA; assay: Binding affinity to human Bcl2 G-quadruplex DNA assessed as change in melting temperature in presence of KCl by CD spectroscopic method; assay type: nucleic-acid assay; method in brief: as §2
[18] = tested on: Quadruplex DNA; assay: Binding affinity to human telomeric G-quadruplex DNA assessed as change in melting temperature in presence of KCl by CD spectroscopic method; assay type: nucleic-acid assay; method in brief: as §2
[19] = tested on: Quadruplex DNA; assay: Binding affinity to human c-Kit1 G-quadruplex DNA at 0.6 uM after 5 mins in presence of KCl by fluorescence spectroscopic method; assay type: nucleic-acid assay; method in brief: as §3
[20] = biological target: Quadruplex DNA; assay: Displacement of thiazole orange from human c-Myc G-quadruplex DNA after 5 mins in presence of KCl by fluorescence assay; assay type: nucleic-acid assay; method in brief: as §1
[21] = tested on: Quadruplex DNA; assay: Binding affinity to human c-Myc G-quadruplex DNA assessed as change in melting temperature in presence of KCl by CD spectroscopic method; assay type: nucleic-acid assay; method in brief: as §2
[22] = tested on: Quadruplex DNA; assay: Binding affinity to human c-Kit2 G-quadruplex DNA assessed as stabilization of parallel stranded topology after 5 mins in presence of KCl by CD spectroscopic method; assay type: nucleic-acid assay; method in brief: as §4
[23] = tested on: Quadruplex DNA; assay: Induction of conformational changes in human telomeric G-quadruplex DNA assessed as inversion from potassium ion stabilized hybrid type mixed parallel/antiparallel G-quadruplex to stable telomere parallel-stranded G-quadruplex after 5 mins in presence of KCl by CD spectroscopic method; assay type: nucleic-acid assay; method in brief: as §4
[24] = biological target: Quadruplex DNA; assay: Displacement of thiazole orange from human c-Kit2 G-quadruplex DNA after 5 mins in presence of KCl by fluorescence assay; assay type: nucleic-acid assay; method in brief: as §1
[25] = tested on: Quadruplex DNA; assay: Binding affinity to human VEGF G-quadruplex DNA assessed as stabilization of parallel stranded topology after 5 mins in presence of KCl by CD spectroscopic method; assay type: nucleic-acid assay; method in brief: as §4
[26] = tested on: Quadruplex DNA; assay: Binding affinity to human 77-mer c-Myc G-quadruplex DNA assessed as inhibition of Taq DNA polymerase-mediated DNA synthesis by measuring generation of premature chain termination products using 32P-labeled primer after 30 mins by polymerase stop assay; assay type: nucleic-acid assay
Method in brief: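 Template of 10 nM single-stranded 77-mer c-MYC with the G-quadruplex-forming sequence, annealed to 32P-labeled plus cold primer (15 nM) in Tris-HCl pH 7.4 with 5 mM KCl. Annealing was 95 °C for 5 min then slow cooling, with ligand added before annealing. Extension with Taq polymerase (5 mM MgCl2, 0.5 mM DTT, 0.2 mM dNTPs) ran 30 min at 48 or 40 °C. Products were resolved on 15% urea denaturing PAGE and read by phosphorimaging.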

## CN1CCN(CCCCn2c3ccc(-c4nc5cc(N6CCN(CCO)CC6)ccc5[nH]4)cc3c3cc(-c4nc5cc(N6CCN(CCO)CC6)ccc5[nH]4)ccc32)CC1
[1]
  DC50: 6490 nM
[2]
  DC50: 1440 nM
[3]
  ΔTm: 22 °C
[4]
  Activity: Active
[5]
  Activity: Active
[6]
  Activity: Active
[7]
  Activity: Active
[8]
  Activity: Active
[9]
  Activity: Active
[10]
  Activity: Active
[11]
  Activity: Active
[12]
  DC50: 1150 nM
[13]
  DC50: 880 nM
[14]
  DC50: 750 nM
[15]
  ΔTm: 25.9 °C
[16]
  ΔTm: 14.2 °C
[17]
  ΔTm: 9.5 °C
[18]
  ΔTm: 21.2 °C
[19]
  Activity: Active
[20]
  DC50: 980 nM
[21]
  ΔTm: 8.86 °C
[22]
  Activity: Active
[23]
  Activity: Active
[24]
  DC50: 660 nM
[25]
  Activity: Active

## C[n+]1ccc(-c2c3nc(c(-c4cc[n+](C)cc4)c4ccc([nH]4)c(-c4cc[n+](C)cc4)c4nc(c(-c5cc[n+](C)cc5)c5ccc2[nH]5)C=C4)C=C3)cc1
[1]
  DC50: 870 nM
[2]
  DC50: 430 nM
[12]
  DC50: 470 nM
[13]
  DC50: 320 nM
[14]
  DC50: 310 nM
[20]
  DC50: 380 nM
[24]
  DC50: 350 nM

## C[N+]1(CCCCN2CCOCC2)CCN(CCCCn2c3ccc(-c4nc5ccc(N6CCOCC6)cc5[nH]4)cc3c3cc(-c4nc5ccc(N6CCOCC6)cc5[nH]4)ccc32)CC1
[1]
  DC50: > 10000 nM
[2]
  DC50: > 3000 nM
[3]
  ΔTm: 7.53 °C
[4]
  Activity: Active
[5]
  Activity: Active
[6]
  Activity: Active
[7]
  Activity: Active
[8]
  Activity: Active
[9]
  Activity: Active
[10]
  Activity: inactive
[11]
  Activity: Active
[12]
  DC50: > 3000 nM
[13]
  DC50: > 3000 nM
[14]
  DC50: > 3000 nM
[15]
  ΔTm: 3.58 °C
[16]
  ΔTm: 4.35 °C
[17]
  ΔTm: 3.26 °C
[18]
  ΔTm: 7.14 °C
[19]
  Activity: Active
[20]
  DC50: > 3000 nM
[21]
  ΔTm: 4.95 °C
[22]
  Activity: Active
[23]
  Activity: inactive
[24]
  DC50: > 3000 nM
[25]
  Activity: Active

## CCn1c2ccc(-c3nc4ccc(N5CCN(CCO)CC5)cc4[nH]3)cc2c2cc(-c3nc4ccc(N5CCN(CCO)CC5)cc4[nH]3)ccc21
[1]
  DC50: 5280 nM
[2]
  DC50: 2860 nM
[26]
  Activity: Dose-dependent effect
[3]
  ΔTm: 17 °C
[4]
  Activity: Active
[5]
  Activity: Active
[6]
  Activity: Active
[7]
  Activity: Active
[8]
  Activity: Active
[9]
  Activity: Active
[10]
  Activity: Active
[11]
  Activity: Active
[12]
  DC50: 2790 nM
[13]
  DC50: 1620 nM
[14]
  DC50: 1420 nM
[15]
  ΔTm: 13.2 °C
[16]
  ΔTm: 12.8 °C
[17]
  ΔTm: 6.53 °C
[18]
  ΔTm: 9.74 °C
[19]
  Activity: Active
[20]
  DC50: 1630 nM
[21]
  ΔTm: 8.63 °C
[22]
  Activity: Active
[23]
  Activity: Active
[24]
  DC50: 1340 nM
[25]
  Activity: Active

## C[n+]1ccc(-c2c3nc(c(-c4cc[n+](C)cc4)c4ccc([nH]4)c(-c4cc[n+](C)cc4)c4ccc([nH]4)c(-c4cc[n+](C)cc4)c4nc2C=C4)C=C3)cc1
[3]
  ΔTm: 15.5 °C
[15]
  ΔTm: 15.1 °C
[16]
  ΔTm: 12.3 °C
[17]
  ΔTm: 14.3 °C
[18]
  ΔTm: 15.6 °C
[21]
  ΔTm: 11 °C

## CN1CCN(CCCCn2c3ccc(-c4nc5cc(N6CCOCC6)ccc5[nH]4)cc3c3cc(-c4nc5cc(N6CCOCC6)ccc5[nH]4)ccc32)CC1
[1]
  DC50: 5520 nM
[2]
  DC50: 1290 nM
[3]
  ΔTm: 16.6 °C
[4]
  Activity: Active
[5]
  Activity: Active
[6]
  Activity: Active
[7]
  Activity: Active
[8]
  Activity: Active
[9]
  Activity: Active
[10]
  Activity: inactive
[11]
  Activity: Active
[12]
  DC50: 1300 nM
[13]
  DC50: 980 nM
[14]
  DC50: 630 nM
[15]
  ΔTm: 12.2 °C
[16]
  ΔTm: 14.2 °C
[17]
  ΔTm: 5.54 °C
[18]
  ΔTm: 16.9 °C
[19]
  Activity: Active
[20]
  DC50: 850 nM
[21]
  ΔTm: 8.65 °C
[22]
  Activity: Active
[23]
  Activity: inactive
[24]
  DC50: 740 nM
[25]
  Activity: Active
